Laboratory results taken from ChEMBL document CHEMBL1138326, “Structure-based design, synthesis, and biological evaluation of indomethacin derivatives as cyclooxygenase-2 inhibiting nitric oxide donors” (J Med Chem, 2007).

Legend:
[1] = molecular target: T1, Prostaglandin G/H synthase 1 (Homo sapiens, UniProt P23219); experiment: Inhibition of COX1 in human whole blood assessed as effect on A23187-induced thromboxane B2 production at 100 uM relative to control; values are per cent of control
[2] = molecular target: T1, Prostaglandin G/H synthase 1; experiment: Inhibition of COX1 in human whole blood assessed as effect on A23187-induced thromboxane B2 production; assay type: tissue-based
[3] = molecular target: T1, Prostaglandin G/H synthase 1; experiment: Inhibition of COX1 in human whole blood assessed as effect on A23187-induced thromboxane B2 production at 1 uM relative to control; values are per cent of control
[4] = molecular target: T1, Prostaglandin G/H synthase 1; experiment: Inhibition of COX1 in human whole blood assessed as effect on A23187-induced thromboxane B2 production at 10 uM relative to control; values are per cent of control
Rattus norvegicus [5] = experiment: Antiinflammatory activity against intrapouch dosed Sprague-Dawley rat carrageenan air-pouch model assessed as reduction of prostaglandin E2 at 45 umol/kg; assay type: functional; design: scale not given: the % may be the effect or the level left
Method in brief: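 Air pouch made with 20 mL sterile air sc on day -6 and 10 mL more on day -3; rats fasted 18 h. Compound in 0.5% methocel injected into the pouch 1 h before carrageenan (1 mL of 1.0% in saline). After 4 h, exudate recovered with PBS/heparin and assayed for PGE2 by enzyme immunoassay.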

[6] = molecular target: T1, Prostaglandin G/H synthase 1; experiment: Inhibition of COX1 in human whole blood assessed as effect on A23187-induced thromboxane B2 production at 3 uM relative to control; values are per cent of control
Homo sapiens = species on record: Homo sapiens; experiment: Selectivity for human COX2 over human COX1
[7] = molecular target: T2, Prostaglandin G/H synthase 2 (Homo sapiens) (UniProt P35354); experiment: Inhibition of COX2 in human whole blood assessed as effect on LPS-induced thromboxane B2 production at 30 uM relative to control; values are per cent of control
T2 sequence (whole entry): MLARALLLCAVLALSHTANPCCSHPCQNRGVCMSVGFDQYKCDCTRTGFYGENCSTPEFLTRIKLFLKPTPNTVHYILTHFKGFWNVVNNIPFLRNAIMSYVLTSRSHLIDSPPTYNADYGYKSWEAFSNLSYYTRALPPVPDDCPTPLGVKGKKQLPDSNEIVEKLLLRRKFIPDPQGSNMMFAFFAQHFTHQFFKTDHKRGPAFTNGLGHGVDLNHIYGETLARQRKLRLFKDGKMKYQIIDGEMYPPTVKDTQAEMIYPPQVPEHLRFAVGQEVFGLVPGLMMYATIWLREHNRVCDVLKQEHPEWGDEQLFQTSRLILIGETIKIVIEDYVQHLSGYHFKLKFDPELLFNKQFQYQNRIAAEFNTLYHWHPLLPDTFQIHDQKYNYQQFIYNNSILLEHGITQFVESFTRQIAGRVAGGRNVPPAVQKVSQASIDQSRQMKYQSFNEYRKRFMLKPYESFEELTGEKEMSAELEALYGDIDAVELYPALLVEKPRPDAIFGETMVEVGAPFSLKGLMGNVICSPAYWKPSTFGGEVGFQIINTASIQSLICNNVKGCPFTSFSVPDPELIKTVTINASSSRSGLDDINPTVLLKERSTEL

[8] = molecular target: T1, Prostaglandin G/H synthase 1; experiment: Inhibition of COX1 in human whole blood assessed as effect on A23187-induced thromboxane B2 production at 30 uM relative to control; values are per cent of control
[9] = molecular target: T1, Prostaglandin G/H synthase 1; experiment: Inhibition of COX1 in human whole blood assessed as effect on A23187-induced thromboxane B2 production at 0.3 uM relative to control; values are per cent of control
Rattus norvegicus [10] = experiment: Antiinflammatory activity against Sprague-Dawley rat carrageenan air-pouch model assessed as reduction of prostaglandin E2 at 45 umol/kg, po; assay type: functional; design: scale not given: the % may be the effect or the level left
Method in brief: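 Air pouches raised by sc injection of 20 mL sterile air (day -6) plus 10 mL on day -3; rats fasted 18 h. Compound suspended in 0.5% methocel given orally 1 h before intrapouch carrageenan (1 mL of 1.0% in saline). Exudate collected 4 h later after PBS/heparin lavage; PGE2 by enzyme immunoassay. Means ± SEM, n = 6–22; ANOVA with Dunnett's test vs vehicle.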

T1 sequence (P23219 whole entry): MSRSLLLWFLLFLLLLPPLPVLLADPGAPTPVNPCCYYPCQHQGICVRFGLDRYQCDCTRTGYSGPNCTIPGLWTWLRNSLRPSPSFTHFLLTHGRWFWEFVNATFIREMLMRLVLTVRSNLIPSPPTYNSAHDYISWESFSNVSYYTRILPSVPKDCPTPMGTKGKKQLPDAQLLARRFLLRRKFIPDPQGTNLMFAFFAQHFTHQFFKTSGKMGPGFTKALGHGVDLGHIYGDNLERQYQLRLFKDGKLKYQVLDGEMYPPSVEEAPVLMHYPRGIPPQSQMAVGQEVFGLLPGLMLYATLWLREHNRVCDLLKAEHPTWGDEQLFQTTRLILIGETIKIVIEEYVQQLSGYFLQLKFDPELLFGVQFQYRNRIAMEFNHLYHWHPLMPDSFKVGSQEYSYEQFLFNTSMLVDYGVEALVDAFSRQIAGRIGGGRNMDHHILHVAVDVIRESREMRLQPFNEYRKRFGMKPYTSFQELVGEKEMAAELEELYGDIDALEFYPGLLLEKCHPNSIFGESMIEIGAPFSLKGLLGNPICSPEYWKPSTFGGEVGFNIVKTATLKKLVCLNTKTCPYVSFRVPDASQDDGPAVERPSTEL

Compound | residual activity [1] [%] | IC50 [2] [nM] | residual activity [3] [%] | residual activity [4] [%] | residual activity [6] [%] | other results
COc1ccc2c(c1Cl)c(CC(=O)OCc1ccccc1)c(C)n2C(=O)c1ccc(Cl)cc1 | 65 | > 100000 |  |  |  | 
COc1ccc2c(c1)c(CCO[N+](=O)[O-])c(C)n2CC1CCCCC1 | 93 |  |  |  |  | 
COc1ccc2c(c1)c(CC(=O)O)c(C)n2C(=O)c1ccc(Cl)cc1 [INDOMETHACIN] |  |  |  |  |  | Activity (Rattus norvegicus [5]): 97%
COc1ccc2c(c1)c(CC(=O)NOCCO)c(C)n2C(=O)c1ccc(Cl)cc1 | 1 | < 1000 |  | 3 | 20 | 
COc1cc2c(CC(=O)OCc3ccccc3)c(C)n(C(=O)c3ccc(Cl)cc3)c2cc1Cl | 58 | > 100000 |  |  |  | 
CCOC(=O)Cc1c(C)n(CC2CCCCC2)c2ccc(OC)cc12 | 85 |  |  |  |  | 
COc1ccc2c(c1)c(CC(=O)NC(CO[N+](=O)[O-])(CO[N+](=O)[O-])CO[N+](=O)[O-])c(C)n2C(=O)c1ccc(Cl)cc1 | 1 | 1200 | 50 | 11 | 16 | 
COc1ccc2c(c1)c(CCO[N+](=O)[O-])c(C)n2C(=O)c1ccc(Cl)cc1 | 15 |  | 69 | 73 |  | 
COc1ccc2c(c1)c(CCO)c(C)n2C(=O)c1ccc(Cl)cc1 | 0 | 2300 | 76 | 16 | 18 | 
Cc1c(CC(=O)NCCCO[N+](=O)[O-])c2cc(O)ccc2n1C(=O)c1ccc(Cl)cc1 | 1 | 4700 |  | 27 | 74 | residual activity [8]: 1%; residual activity [7]: 2%
COc1ccc2c(c1)c(CC(=O)O)c(C)n2Cc1ccc(S(C)(=O)=O)cc1 | 87 |  |  |  |  | 
COc1ccc2c(c1)c(CC(=O)NCCCO[N+](=O)[O-])c(C)n2CC1CCCCC1 | 100 |  |  |  |  | 
COc1ccc2c(c1)c(CCNS(=O)(=O)CCCO[N+](=O)[O-])c(C)n2C(=O)c1ccc(Cl)cc1 | 16 | 11000 | 100 | 57 | 68 | Activity (Rattus norvegicus [10]): 44%; residual activity [8]: 20%; residual activity [7]: 7%; Activity (Rattus norvegicus [5]): 59%
COc1cc2c(CC(=O)O)c(C)n(C(=O)c3ccc(Cl)cc3)c2cc1Cl | 13 | 1600 | 61 | 24 | 41 | Ratio IC50 (Homo sapiens): 0.4; residual activity [8]: 2%; residual activity [7]: 0%
COc1ccc2c(c1)c(CC(=O)NO)c(C)n2C(=O)c1ccc(Cl)cc1 [OXAMETACIN] | 2 | 2800 | 84 | 29 |  | 
COc1ccc2c(c1)c(CC(=O)O)c(C)n2CC1CCCCC1 | 85 |  |  |  |  | 
COc1ccc2c(c1)c(CCNS(=O)(=O)CCCO)c(C)n2C(=O)c1ccc(Cl)cc1 | 6 | 3700 | 73 | 33 | 51 | residual activity [9]: 82%; Ratio IC50 (Homo sapiens): 3.5; Activity (Rattus norvegicus [10]): 96%; residual activity [8]: 23%; residual activity [7]: 0%; Activity (Rattus norvegicus [5]): 98%
COc1ccc2c(c1)c(CCN)c(C)n2C(=O)c1ccc(Cl)cc1 | 1 | > 10000 | 100 | 100 |  | residual activity [7]: 78%
COc1ccc2c(c1)c(CCOC(=O)NS(=O)(=O)NCCCO[N+](=O)[O-])c(C)n2C(=O)c1ccc(Cl)cc1 | 61 |  | 100 | 100 |  | 
COc1ccc2c(c1)c(CCP(=O)(O)O)c(C)n2C(=O)c1ccc(Cl)cc1 | 76 |  |  |  |  | 
Cc1c(CC(=O)NCCCO)c2cc(O)ccc2n1C(=O)c1ccc(Cl)cc1 | 8 | 5400 | 83 | 40 | 58 | residual activity [8]: 7%; residual activity [7]: 4%
Cc1c(CC(=O)NCCCO[N+](=O)[O-])c2cc(OS(N)(=O)=O)ccc2n1C(=O)c1ccc(Cl)cc1 | 65 | > 100000 | 100 | 92 |  | Ratio IC50 (Homo sapiens): > 4; residual activity [7]: 46%
COc1ccc2c(c1)c(CCNC(=O)c1ccc(CO[N+](=O)[O-])cc1)c(C)n2C(=O)c1ccc(Cl)cc1 |  | < 1000 |  |  |  | 

The next lines start with results.

residual activity [1] [%] | IC50 [2] [nM] | residual activity [3] [%] | residual activity [4] [%] | residual activity [6] [%] | Compound | other results
62 |  | 83 | 74 |  | COc1ccc2c(c1)c(CCOC(=O)NCCCO[N+](=O)[O-])c(C)n2C(=O)c1ccc(Cl)cc1 | 
12 | 1900 | 68 | 23 |  | COc1ccc2c(c1)c(CCNS(=O)(=O)c1ccc(CO[N+](=O)[O-])cc1)c(C)n2C(=O)c1ccc(Cl)cc1 | 
1 | 2400 | 64 | 23 | 46 | COc1ccc2c(c1)c(CC(=O)NCCCCO)c(C)n2C(=O)c1ccc(Cl)cc1 | Ratio IC50 (Homo sapiens): 2
44 |  |  |  |  | COc1ccc2c(c1)c(CCOC(=O)NS(=O)(=O)OCCCO[N+](=O)[O-])c(C)n2C(=O)c1ccc(Cl)cc1 | 
18 |  | 100 | 55 | 80 | Cc1c(CC(=O)O)c2cc(O)ccc2n1C(=O)c1ccc(Cl)cc1 | residual activity [7]: 0%
53 |  |  |  |  | COc1ccc2c(c1)c(CC(=O)NCCCO[N+](=O)[O-])c(C)n2Cc1ccc(S(C)(=O)=O)cc1 | 
95 |  |  |  |  | COc1ccc2c(c1)c(CCO)c(C)n2CC1CCCCC1 | 
1 | < 300 |  |  |  | COc1ccc2c(c1)c(CC(=O)NOCCCO)c(C)n2C(=O)c1ccc(Cl)cc1 | residual activity [9]: 28%; Ratio IC50 (Homo sapiens): < 0.4
7 | 3600 | 68 | 34 |  | COc1ccc2c(c1)c(CC(=O)NOC(C)=O)c(C)n2C(=O)c1ccc(Cl)cc1 | 
0 | < 300 |  |  |  | COc1ccc2c(c1)c(CC(=O)NOCc1ccccc1)c(C)n2C(=O)c1ccc(Cl)cc1 | 
3 | 2600 | 78 | 25 | 45 | COc1ccc2c(c1)c(CC(=O)NCC(C)(C)CO[N+](=O)[O-])c(C)n2C(=O)c1ccc(Cl)cc1 | residual activity [8]: 3%
6 | < 1000 | 39 | 14 |  | COc1ccc2c(c1)c(CC(=O)N(OC(C)=O)C(C)=O)c(C)n2C(=O)c1ccc(Cl)cc1 | 
2 | 3000 | 93 | 29 |  | COc1ccc2c(c1)c(CCNC(=O)NCCCO[N+](=O)[O-])c(C)n2C(=O)c1ccc(Cl)cc1 | Ratio IC50 (Homo sapiens): 0.3
